This note sets out measurements from ChEMBL document CHEMBL4699606, “New type of anti-influenza agents based on benzo[d][1,3]dithiol core” (Bioorg Med Chem Lett, 2020).

Data set [1] can be described thus: Cytotoxicity against dog MDCK cells assessed as reduction in cell viability by MTT assay. The data set is classed as cell-based, Canis lupus familiaris. (Tetrazolium assays rely on reduction of a dye to a coloured formazan, in cell work by metabolically active cells.)
A short description of data set [2]: Antiviral activity against Influenza A virus (A/California/07/09(H1N1))pdm09 infected in MDCK cells assessed as reduction in viral replication preincubated with compound for 1 hr followed by viral infection and measured after viral cultivation for 48 hrs by hemagglutination test. The data set is classed as functional, cell-based, Influenza A virus (A/California/07/2009(H1N1)).

Data set [3] can be described thus: Selectivity index, ratio of CC50 for dog MDCK cells to IC50 for Influenza A virus (A/California/07/09(H1N1)) pdm09 infected in MDCK cells. The data set is classed as toxicity, cell-based. To be noted: read-out: Ratio CC50/IC50.
Data set [4] has as its system Influenza A virus (A/California/07/2009(H1N1)). The data set is described as follows: Inhibition of Influenza A virus (A/California/07/09(H1N1))pdm09 hemagglutinin receptor binding activity.
Data set [5] relates to MDCK. The data set is described as follows: Antiviral activity against Influenza A virus (A/California/07/09(H1N1))pdm09 infected in MDCK cells assessed as suppression of viral replication at early stage of viral cycle after 2 hpi by time of addition assay. In kind it is functional, cell-based. The note with it: Influenza A virus (A/California/07/2009(H1N1)), time 2.0 hrs. A digest of the protocol: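 Time-of-addition study in MDCK cells. Compound added at set times relative to infection (time 0 = moment of infection). Read-out was the infectious activity of viral progeny, assayed in MDCK cells.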

The test system of data set [6] is Influenza A virus (A/California/07/2009(H1N1)). The data set is described as follows: Anti-membranotropic activity against Influenza A virus (A/California/07/09(H1N1))pdm09 hemagglutinin assessed as inhibition of HA-driven chicken erythrocytes membrane fusion incubated for 30 mins by fusogenic activity assay. A digest of the protocol:
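Compound mixed with virus and held 30 min at room temperature, then combined with 0.75% chicken erythrocytes at +4 °C. Fusion was triggered with MES buffer at pH 5.0. After erythrocytes sedimented, haemoglobin released by membrane lysis was read as optical density at 405 nm.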

The source made the active and inactive calls. No cut-off for these calls is given here.

Take `NC(=O)c1ncn([C@@H]2O[C@H](CO)[C@@H](O)[C@H]2O)n1` [RIBAVIRIN]: in data set [1], the CC50 (in general, the concentration that lowers cell viability or growth by half) is over 2130 µM. Moreover, in data set [2], the IC50 – broadly, the concentration at which inhibition is half-maximal – stood at 44 µM. Moreover, the selectivity ratio in data set [3] was 48.
Turning to `O=C(CCN1CCCC1)Nc1cc(C(F)(F)F)cc2sc(=O)sc12`, the CC50 in data set [1] amounted to 75 µM. Besides, the IC50 in data set [2] stood at 6 µM. The selectivity ratio in data set [3] came out at 12.
Consider `O=C(CN1CCCC1)Nc1cc(C(F)(F)F)cc2sc(=O)sc12`, for which the CC50 in data set [1] was over 829 µM. Besides, in data set [2], the IC50 worked out at 191 µM. For the same compound, the selectivity ratio in data set [3] came out at 4.
For the compound `O=C(CCN1CCCCC1)Nc1cc(C(F)(F)F)cc2sc(=O)sc12`, the CC50 in data set [1] was found to be 34 µM. For the same compound, the IC50 in data set [2] is over 28.2 µM. The selectivity ratio in data set [3] worked out at 1.
Take `O=C(CN1CCCCC1)Nc1cc(C(F)(F)F)cc2sc(=O)sc12`: in data set [4], the inhibition entry was “inactive”. Besides, the CC50 in data set [1] is 532 µM. Also, the half-inhibitory concentration (IC50) in data set [2] turned out to be 18 µM. Also, the result in data set [5] was Active. The selectivity ratio in data set [3] is 29. Also, the inhibition entry in data set [6] is “Dose-dependent effect”.
For the compound `Nc1cc(C(F)(F)F)cc2sc(=O)sc12`, the CC50 in data set [1] stood at 212 µM. The IC50 in data set [2] turned out to be 19 µM. Moreover, the selectivity ratio in data set [3] was 11.
For the compound `CC(=O)Nc1cc(C(F)(F)F)cc2sc(=O)sc12`, the CC50 in data set [1] stood at 95 µM. Also, the IC50 in data set [2] stood at 38 µM. Also, in data set [3], the selectivity ratio is 3.
As to `CC(N)C12CC3CC(CC(C3)C1)C2` (stereo not given) [RIMANTADINE], the IC50 in data set [2] was 41 µM. Further, in data set [3], the selectivity ratio was 9.
For the compound `O=C(Nc1cc(C(F)(F)F)cc2sc(=O)sc12)C(F)(F)F`, the CC50 in data set [1] stood at 2.2 µM. Moreover, the IC50 in data set [2] amounted to 0.2 µM. Further, the selectivity ratio in data set [3] was found to be 12.
Regarding `O=C(CCN1CCOCC1)Nc1cc(C(F)(F)F)cc2sc(=O)sc12`, in data set [1], the CC50 was 104 µM. For the same compound, the half-inhibitory concentration (IC50) in data set [2] was found to be 9 µM. Also, the selectivity ratio in data set [3] amounted to 11.
The matching figures for `O=C(CN1CCOCC1)Nc1cc(C(F)(F)F)cc2sc(=O)sc12`: 13 µM, 5 µM and 3.
